Reference: ChEMBL document CHEMBL1800027, “Imidazolopiperazines: hit to lead optimization of new antimalarial agents” (J Med Chem, 2011)

Legend:
[1] = system: Plasmodium berghei; experiment: Antimalarial activity against GFP-tagged Plasmodium berghei ANKA infected in NMRI mouse assessed as mouse survival at 30 mg/kg, po administered as single dose 24 hrs post infection measured 72 hrs post infection
[2] = target: Cytochrome P450 2C9 (Homo sapiens, UniProt P11712); experiment: Inhibition of CYP 2C9; assay type: ADME
Chain of Cytochrome P450 2C9 (P11712 whole entry): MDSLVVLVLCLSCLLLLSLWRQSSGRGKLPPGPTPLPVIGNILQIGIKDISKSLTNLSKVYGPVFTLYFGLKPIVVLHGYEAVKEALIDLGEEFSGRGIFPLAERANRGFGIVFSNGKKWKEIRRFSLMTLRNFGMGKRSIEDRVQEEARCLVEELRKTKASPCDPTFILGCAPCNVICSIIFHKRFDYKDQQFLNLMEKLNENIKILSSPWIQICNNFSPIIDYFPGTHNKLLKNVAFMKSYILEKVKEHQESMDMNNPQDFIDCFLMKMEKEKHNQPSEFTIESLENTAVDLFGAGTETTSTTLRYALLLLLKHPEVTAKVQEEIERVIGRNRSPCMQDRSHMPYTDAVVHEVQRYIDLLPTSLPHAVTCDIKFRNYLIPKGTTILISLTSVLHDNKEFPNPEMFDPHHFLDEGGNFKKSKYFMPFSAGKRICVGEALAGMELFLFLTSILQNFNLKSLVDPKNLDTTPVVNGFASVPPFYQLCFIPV

[3] = Cytotoxicity against human HeLa cells; assay type: cell-based; details: read-out: TC50 (the source's name)
[4] = in vitro; details: human, Caco-2
[5] = Volume of distribution in male BALB/c mouse at 5 mg/kg, iv by LC/MS/MS analysis; assay type: ADME, organism-based; design: dose 5 mg/kg, route intravenous; details: in vivo
Summary of the method: (§1)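 Male Balb/c mice, n = 3 per group, dosed iv via lateral tail vein at 5 mg/kg and 2 mL/kg. Vehicle 2.5 mg/mL in 75% PEG300/25% DSW, filtered. Six serial retro-orbital blood samples up to 24 h, heparinized plasma. Plasma extracted with acetonitrile/methanol (3:1) plus internal standard for LC/MS/MS (positive ESI, MRM). Noncompartmental analysis.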

[6] = system: Mus musculus; experiment: Cmax in male BALB/c mouse at 20 mg/kg, po by LC/MS/MS analysis; assay type: ADME, organism-based; design: dose 20 mg/kg, route oral; details: in vivo
Summary of the method: (§2)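 Male Balb/c mice, n = 3 per group, given 20 mg/kg orally at 8 mL/kg. Vehicle 2.5 mg/mL in 75% PEG300/25% DSW, filtered. Six serial retro-orbital blood samples up to 24 h, heparinized plasma. Plasma extracted with acetonitrile/methanol (3:1) plus internal standard; LC/MS/MS quantitation by positive ESI MRM. Noncompartmental analysis; values normalized to 30 mg/kg. F = (AUCpo·dose iv)/(AUCiv·dose po).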

[7] = Cytotoxicity against Cricetulus griseus CHO cells; assay type: cell-based; details: chinese hamster, read-out: TC50 (the source's name)
[8] = system: Plasmodium berghei; experiment: Antimalarial activity against GFP-tagged Plasmodium berghei ANKA infected in NMRI mouse assessed as mouse survival at 30 mg/kg, po QD administered 24 hrs post infection for 3 days measured on day 30 post infection; assay type: functional
[9] = Half-life in male BALB/c mouse at 5 mg/kg, iv by LC/MS/MS analysis; assay type: ADME, organism-based; design: dose 5 mg/kg, route intravenous; details: in vivo
Summary of the method: as §1

[10] = Half life in male BALB/c mouse at 20 mg/kg, po by LC/MS/MS analysis; assay type: ADME, organism-based; design: dose 20 mg/kg, route oral; details: in vivo
Summary of the method: as §2

[11] = pampa
[12] = in vitro; details: human, Caco-2; remark: listed apart in the source
[13] = Cytotoxicity against human 293T cells; assay type: cell-based; details: HEK-293T cells, read-out: TC50 (the source's name)
[14] = target: Cytochrome P450 2D6 (Homo sapiens, UniProt P10635); experiment: Inhibition of CYP 2D6; assay type: ADME
Chain of Cytochrome P450 2D6 (P10635 whole entry): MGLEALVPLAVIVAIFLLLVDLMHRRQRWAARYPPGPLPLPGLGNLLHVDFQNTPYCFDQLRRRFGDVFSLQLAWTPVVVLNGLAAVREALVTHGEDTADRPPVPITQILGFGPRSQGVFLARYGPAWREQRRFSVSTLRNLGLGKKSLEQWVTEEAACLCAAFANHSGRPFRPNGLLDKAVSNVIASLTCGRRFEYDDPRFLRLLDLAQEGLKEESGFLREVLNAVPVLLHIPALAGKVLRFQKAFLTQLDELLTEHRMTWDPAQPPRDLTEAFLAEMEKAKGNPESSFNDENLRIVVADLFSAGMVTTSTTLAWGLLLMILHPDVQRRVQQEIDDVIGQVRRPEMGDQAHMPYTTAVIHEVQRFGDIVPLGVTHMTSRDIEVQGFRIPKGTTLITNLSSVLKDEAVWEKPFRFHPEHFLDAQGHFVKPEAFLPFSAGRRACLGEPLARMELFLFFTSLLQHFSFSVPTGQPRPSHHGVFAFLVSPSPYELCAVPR

[15] = target: Cytochrome P450 3A4 (Homo sapiens, UniProt P08684); experiment: Inhibition of CYP 3A4; assay type: ADME
Chain of Cytochrome P450 3A4 (P08684 whole entry): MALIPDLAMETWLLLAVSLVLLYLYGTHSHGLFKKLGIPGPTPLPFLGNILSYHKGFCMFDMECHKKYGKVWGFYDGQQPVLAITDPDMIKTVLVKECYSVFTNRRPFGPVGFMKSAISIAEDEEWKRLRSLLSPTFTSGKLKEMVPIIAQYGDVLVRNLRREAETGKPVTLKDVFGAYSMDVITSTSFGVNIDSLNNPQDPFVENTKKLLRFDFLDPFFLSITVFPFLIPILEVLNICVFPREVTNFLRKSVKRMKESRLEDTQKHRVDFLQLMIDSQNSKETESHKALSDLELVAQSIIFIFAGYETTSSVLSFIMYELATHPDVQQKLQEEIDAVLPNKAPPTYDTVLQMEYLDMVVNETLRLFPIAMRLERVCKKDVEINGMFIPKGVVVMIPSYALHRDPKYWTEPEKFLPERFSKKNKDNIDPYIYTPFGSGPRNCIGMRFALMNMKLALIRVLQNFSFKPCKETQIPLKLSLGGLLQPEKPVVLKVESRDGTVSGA

[16] = Cytotoxicity against human HuH7 cells; assay type: cell-based; details: Huh-7 cells, read-out: TC50 (the source's name)
[17] = system: Plasmodium falciparum; experiment: Antimalarial activity against Plasmodium falciparum W2 infected in human erythrocytes assessed as decrease in parasitemia after 72 hrs; assay type: functional, organism-based; details: W2, 72 h
[18] = system: Rattus norvegicus; experiment: Toxicity in rat assessed as adverse effect at 500 mg/kg; assay type: organism-based; design: dose 500 mg/kg; details: in vivo
[19] = target: Cytochrome P450 2C19 (Homo sapiens, UniProt P33261); experiment: Inhibition of CYP 2C19; assay type: ADME
Chain of Cytochrome P450 2C19 (P33261 whole entry): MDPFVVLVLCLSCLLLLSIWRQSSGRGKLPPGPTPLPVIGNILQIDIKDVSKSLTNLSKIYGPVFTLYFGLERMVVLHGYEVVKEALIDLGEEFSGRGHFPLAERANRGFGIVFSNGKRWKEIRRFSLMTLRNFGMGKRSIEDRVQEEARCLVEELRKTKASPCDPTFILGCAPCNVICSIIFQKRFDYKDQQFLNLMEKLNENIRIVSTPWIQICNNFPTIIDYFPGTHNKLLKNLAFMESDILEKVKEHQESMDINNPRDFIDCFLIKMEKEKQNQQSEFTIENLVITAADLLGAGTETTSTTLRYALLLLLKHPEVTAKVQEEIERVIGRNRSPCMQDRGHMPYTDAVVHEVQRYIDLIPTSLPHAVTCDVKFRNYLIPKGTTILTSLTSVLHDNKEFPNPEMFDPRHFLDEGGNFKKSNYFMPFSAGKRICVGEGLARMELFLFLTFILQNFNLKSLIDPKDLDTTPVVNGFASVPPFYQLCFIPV

[20] = target: T1, Cytochrome P450 1A2 (Homo sapiens, UniProt P05177); experiment: Inhibition of CYP 1A2; assay type: ADME
T1 sequence (P05177 whole entry): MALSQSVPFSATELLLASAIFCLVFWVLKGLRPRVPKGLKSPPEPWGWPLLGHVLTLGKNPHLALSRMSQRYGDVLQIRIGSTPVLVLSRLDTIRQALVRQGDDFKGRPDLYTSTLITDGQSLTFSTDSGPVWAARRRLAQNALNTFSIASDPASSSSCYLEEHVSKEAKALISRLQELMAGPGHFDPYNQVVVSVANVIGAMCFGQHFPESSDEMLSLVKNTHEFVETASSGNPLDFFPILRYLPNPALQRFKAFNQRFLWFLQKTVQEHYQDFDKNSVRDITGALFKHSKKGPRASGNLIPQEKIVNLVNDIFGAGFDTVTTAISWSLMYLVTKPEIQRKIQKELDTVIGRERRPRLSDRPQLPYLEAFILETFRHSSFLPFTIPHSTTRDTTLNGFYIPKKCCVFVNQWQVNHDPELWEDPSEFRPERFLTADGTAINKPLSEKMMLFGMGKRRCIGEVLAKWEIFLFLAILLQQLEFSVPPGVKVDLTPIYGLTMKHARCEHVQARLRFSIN

[21] = Oral bioavailability in male BALB/c mouse at 20 mg/kg by LC/MS/MS analysis; assay type: ADME, organism-based; details: in vivo
Summary of the method: as §2

[22] = Clearance in male BALB/c mouse at 5 mg/kg, iv by LC/MS/MS analysis; assay type: ADME, organism-based; design: dose 5 mg/kg, route intravenous; details: in vivo
Summary of the method: as §1

[23] = system: Mus musculus; experiment: AUC (0 to infinity) in male BALB/c mouse at 20 mg/kg, po by LC/MS/MS analysis; assay type: ADME, organism-based, Plasma; design: time infinity, dose 20 mg/kg, route oral; details: in vivo
Summary of the method: as §2

[24] = system: Plasmodium berghei; experiment: Antimalarial activity against GFP-tagged Plasmodium berghei ANKA infected in NMRI mouse assessed as reduction in parasitemia at 30 mg/kg, po QD administered 24 hrs post infection for 3 days measured on day 4 post infection; assay type: functional; design: scale not given: the % may be the effect or the level left
[25] = system: Plasmodium falciparum; experiment: Antimalarial activity against Plasmodium falciparum 3D7 infected in human erythrocytes assessed as decrease in parasitemia after 72 hrs; assay type: functional, organism-based; details: 3D7, 72 h
[26] = Tmax in male BALB/c mouse at 20 mg/kg, po by LC/MS/MS analysis; assay type: ADME, organism-based; design: dose 20 mg/kg, route oral; details: in vivo
Summary of the method: as §2

[27] = Cytotoxicity against mouse BAF3 cells; assay type: cell-based; details: read-out: TC50 (the source's name)
[28] = AUC (0 to infinity) in male BALB/c mouse at 5 mg/kg, iv by LC/MS/MS analysis; assay type: ADME, organism-based; design: time infinity, dose 5 mg/kg, route intravenous; details: plasma
Summary of the method: as §1

[29] = Cytotoxicity against human Hep2 cells; assay type: cell-based; details: HEp-2 cells, read-out: TC50 (the source's name)
[30] = in vivo; details: female, CD1, mouse, iv, 5 mg/kg
[31] = in vivo; details: female, CD1, mouse, iv, 5 mg/kg; remark: listed apart in the source
[32] = system: Plasmodium berghei; experiment: Antimalarial activity against GFP-tagged Plasmodium berghei ANKA infected in NMRI mouse assessed as mouse survival at 100 mg/kg, po administered as single dose 24 hrs post infection measured on day 30 post infection
[33] = target: Voltage-gated inwardly rectifying potassium channel KCNH2 (Homo sapiens, UniProt Q12809)
Chain of Voltage-gated inwardly rectifying potassium channel KCNH2 (Q12809 whole entry): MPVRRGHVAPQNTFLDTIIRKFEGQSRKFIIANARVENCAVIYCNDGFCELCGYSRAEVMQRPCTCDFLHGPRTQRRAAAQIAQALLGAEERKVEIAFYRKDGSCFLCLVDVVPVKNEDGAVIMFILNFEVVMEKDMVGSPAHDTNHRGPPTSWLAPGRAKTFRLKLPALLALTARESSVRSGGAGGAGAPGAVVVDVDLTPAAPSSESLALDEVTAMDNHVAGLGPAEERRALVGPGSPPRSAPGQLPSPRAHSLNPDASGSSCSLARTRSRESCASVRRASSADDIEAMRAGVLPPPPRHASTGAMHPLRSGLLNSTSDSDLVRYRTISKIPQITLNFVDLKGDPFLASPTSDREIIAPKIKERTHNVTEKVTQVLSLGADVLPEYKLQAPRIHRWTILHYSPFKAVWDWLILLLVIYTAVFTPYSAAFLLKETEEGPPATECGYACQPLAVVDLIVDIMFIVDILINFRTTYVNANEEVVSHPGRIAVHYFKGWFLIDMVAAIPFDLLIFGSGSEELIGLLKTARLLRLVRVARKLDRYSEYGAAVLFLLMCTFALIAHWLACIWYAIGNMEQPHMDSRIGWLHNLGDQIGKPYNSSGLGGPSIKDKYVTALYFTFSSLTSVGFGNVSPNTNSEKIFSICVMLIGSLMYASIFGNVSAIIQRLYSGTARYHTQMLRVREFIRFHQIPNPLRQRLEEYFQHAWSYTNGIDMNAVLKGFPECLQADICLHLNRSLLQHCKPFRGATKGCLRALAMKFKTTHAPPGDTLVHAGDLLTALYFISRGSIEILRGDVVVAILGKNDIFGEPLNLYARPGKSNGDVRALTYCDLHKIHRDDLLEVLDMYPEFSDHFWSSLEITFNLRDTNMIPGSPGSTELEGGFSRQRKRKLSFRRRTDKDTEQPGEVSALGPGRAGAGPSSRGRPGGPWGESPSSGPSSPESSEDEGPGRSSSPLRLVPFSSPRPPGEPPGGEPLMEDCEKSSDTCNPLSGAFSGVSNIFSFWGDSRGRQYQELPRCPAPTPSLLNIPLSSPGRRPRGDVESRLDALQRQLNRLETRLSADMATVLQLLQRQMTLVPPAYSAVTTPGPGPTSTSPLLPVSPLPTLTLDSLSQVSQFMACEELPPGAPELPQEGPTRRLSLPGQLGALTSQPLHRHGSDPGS

[34] = in vitro; details: rat, microsomes
[35] = in vivo; details: female, CD1, mouse, iv, 5 mg/kg; remark: listed apart in the source
[36] = Cmax in female CD1 mouse at 30 mg/kg, po by LC/MS/MS analysis; details: in vivo
[37] = in vitro; details: human, microsomes
[38] = in vivo; details: female, CD1, mouse, plasma, iv, 5 mg/kg
[39] = in vivo; details: female, CD1, mouse, plasma, po, 30 mg/kg
[40] = in vitro; details: mouse, microsomes
[41] = in vivo; details: female, CD1, mouse, po, 30 mg/kg
[42] = system: Plasmodium berghei; experiment: Antimalarial activity against GFP-tagged Plasmodium berghei ANKA infected in NMRI mouse assessed as reduction in parasitemia at 30 mg/kg, po administered as single dose 24 hrs post infection measured 72 hrs post infection; assay type: functional; design: scale not given: the % may be the effect or the level left
[43] = system: Mus musculus; experiment: Oral bioavailability in female CD1 mouse at 30 mg/kg by LC/MS/MS analysis; details: mouse, in vivo
[44] = Tmax in female CD1 mouse at 30 mg/kg, po by LC/MS/MS analysis; details: in vivo

CC(C)(N)C(=O)N1CCn2c(nc(-c3ccc(F)cc3)c2Nc2ccc(F)cc2)C1
Survival [1]: 7.7 days
IC50 [2]: > 8.9 µM
CC50 [3]: > 12 µM
Papp A→B [4]: 3.05 ×10⁻⁶ cm/s
Vd [5]: 23.7 L/kg
Cmax [6]: 1800 nM
CC50 [7]: > 12 µM
Survival [8]: 14 days
half-life [9]: 6.2 h
half-life [10]: 9 h
permeability [11]: 81%
Papp B→A [12]: 8.38 ×10⁻⁶ cm/s
CC50 [13]: > 12 µM
IC50 [14]: > 8.9 µM
IC50 [15]: > 8.9 µM
CC50 [16]: > 12 µM
IC50 [17]: 0.025 µM
Activity [18]: Non-toxic
IC50 [19]: > 8.9 µM
IC50 [20]: > 8.9 µM
bioavailability [21]: 87%
clearance [22]: 60 mL/min/kg
AUC [23]: 17.894 µM·h
Activity [24]: 99.6%
IC50 [25]: 0.02 µM
Tmax [26]: 1.67 h
CC50 [27]: > 12 µM
AUC(0-inf) [28]: 3.44 µM·h
CC50 [29]: > 12 µM

CC(C)(N)C(=O)N1CCn2c(nc(-c3ccc(F)cc3)c2Nc2ccc(Cl)cc2)C1
Survival [1]: 6 days
half-life [30]: 8.7 h
clearance [31]: 65.2 mL/min/kg
Papp A→B [4]: 1.46 ×10⁻⁶ cm/s
Survival [32]: 13 days
IC50 [33]: 2.3 µM
permeability [11]: 89%
Papp B→A [12]: 1.86 ×10⁻⁶ cm/s
hepatic extraction ratio [34]: 0.43
Vd [35]: 40.5 L/kg
IC50 [17]: 0.024 µM
Cmax [36]: 749 nM
hepatic extraction ratio [37]: 0.54
Activity [24]: 99.5%
AUC(0-inf) [38]: 2.98 µM·h
AUC(0-inf) [39]: 28.3 µM·h
hepatic extraction ratio [40]: 0.17
IC50 [25]: 0.03 µM
half-life [41]: 37.6 h
Activity [42]: 98%
F [43]: 158%
Tmax [44]: 1 h
